This note sets out measurements from PubChem BioAssay.

Assay [1] is described as follows: inhibitors of TNFa-induced NFkB p65 translocation, primary screen, imaging, HUVEC, MLSMR starter and 10KST1 sets (AID 438;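 active means inhibition above 20% together with a positive visual image hit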;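 further: compound added about 3h40 before a 20 min TNFalpha stimulation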;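 on inhibition: signal is the nuclear over cytoplasmic p65 intensity ratio per well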). The conditions noted are these: HUVEC TNFa-induced p65 nuclear translocation; cell count: measured here: nuclei count (cytotoxicity indicator), at 2.08 µM; inhibition: at 2 µM, stronger effect = higher value, 0% TNFa-plus-vehicle, 100% no-TNFa wells.
A short description of assay [2]: reduction of polyQ htt aggregates in cells – imaging, exon1htt(103Q)mCFP cells, high-content imaging, primary screen (AID 483;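 active means visual image review flags a hit and inhibition of aggregation exceeds 20%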;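 further: compound exposure lasted 3 days before fixation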;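 on nuclei count: percent of the per-plate median nuclei count of sample wells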). Conditions: exon1htt(103Q)mCFP cell line, aggregate imaging, at 2 µM; inhibition of aggregation: stronger effect = higher value; nuclei count: measured here: cell count, toxicity.
Assay [3] is described as follows: endothelial E-selectin expression blockers – imaging, HUVEC, immunofluorescence, MLSMR starter and 10KST1 sets, primary screen (AID 487;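 active means visually confirmed hit in the image check and inhibition above 20%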;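 on inhibition: signal is fraction of cell area covered by stained E-selectin grains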;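 on nuclei count: 100% = median nuclei count of all wells on the same plate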). The conditions noted are these: HUVEC TNFalpha-induced E-selectin immunofluorescence imaging, at 2 µM; inhibition: stronger effect = higher value; nuclei count: measured here: cell number, toxicity.
The target in assay [4] is Voltage-gated potassium channel subunit beta-2 (Rattus norvegicus) (UniProt P62483). The experiment in a line: inhibitors of rat Kvbeta2 reductase activity – biochemical, NADPH fluorescence, primary screen (AID 622;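 active means fluorescence slope higher than the sample average by over 3 SD, cut at about -0.22 in these data, passing the limit was not always enough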;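 further: slope of raw intensity against log time taken from 70 to 1610 s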). The conditions noted are these: recombinant KvBeta, 4-cyanobenzaldehyde reduction, at 10 µM, stronger effect = higher value.
Chain of Voltage-gated potassium channel subunit beta-2 (Rattus norvegicus) (P62483 whole entry, looked up): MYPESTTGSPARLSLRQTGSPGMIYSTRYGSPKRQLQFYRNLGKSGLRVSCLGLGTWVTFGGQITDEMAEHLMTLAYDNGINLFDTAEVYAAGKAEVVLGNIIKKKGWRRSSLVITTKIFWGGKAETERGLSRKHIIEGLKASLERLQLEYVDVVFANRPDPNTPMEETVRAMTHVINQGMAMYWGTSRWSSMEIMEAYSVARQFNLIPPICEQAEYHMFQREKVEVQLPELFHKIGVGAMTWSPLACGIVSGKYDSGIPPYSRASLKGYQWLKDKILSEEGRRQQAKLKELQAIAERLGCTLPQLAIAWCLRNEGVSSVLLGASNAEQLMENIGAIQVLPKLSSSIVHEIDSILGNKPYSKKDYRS
Assay [5] has the same target. The experiment in a line: enhancers of rat Kvbeta2 NADPH turnover – biochemical, NADPH fluorescence, primary screen (AID 623).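 Further: fluorescence intensity change per second fitted from 20 to 320 s.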 The conditions noted are these: Recombinant KvBeta, NADPH fluorescence decrease slope, 10 min; at 10 µM; stronger effect = lower value.
The target in assay [6] is Muscarinic acetylcholine receptor M4 (Homo sapiens) (UniProt P08173). The experiment in a line: M4-linked GIRK flux change, two-sided – cell-based, HEK293 M4/GIRK, thallium flux, BTC-AM, M4 allosteric agonist project, primary screen (AID 625;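 active means fluorescence slope after compound addition differing from the mean of all tested samples at 99.7% confidence, mostly higher but some lower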;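 further: thallium influx through GIRK channels coupled to M4 in HEK293 cells with BTC-AM dye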). The conditions noted are these: at 10 µM, actives lie on both sides. The method in brief:
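System: HEK293 cells with M4 receptor and GIRK channels | Incubation: Cells overnight at 37 °C, BTC-AM loading 1 h, reads 2 min total | Technique: Kinetic BTC-AM fluorescence sampled at 1 Hz, 10 s pre-addition baseline | Measure: Post-addition slope, 15–24 s, of baseline-normalized fluorescence | Control set: Carbachol positive, DMSO negative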

A short description of assay [7]: blockers of RIG-like receptor reporter activation – cell-based, Sendai virus stimulus, luciferase, 10K MLSCN set, TLR/RLR signaling modifier project, primary screen (AID 602276;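 active means inhibition at or above 50% at 10 µM; inactive means inhibition below 50%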;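 further: firefly luciferase from ISG56 promoter only with Renilla not read in this screen; 0% = Sendai virus plus DMSO and 100% = medium plus DMSO without virus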). Conditions: HEK293 RL24 IRF3 luciferase reporter, at 10 µM, stronger effect = higher value. For orientation: A reporter such as luciferase makes a cellular process visible.
Assay [8] in a line: TLR3 IRF3 reporter activation blockers – cell-based, poly I:C stimulus, luciferase, 10K MLSCN set, primary screen (AID 602277;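 active means inhibition of the reporter signal at or above 50%; inactive means inhibition below 50%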). Conditions: HEK293-TLR3 RL24 IRF3 luciferase reporter, at 10 µM, stronger effect = higher value.

Active and inactive are the calls of the source.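 How the source made its calls, unless noted: active means NADPH fluorescence slope more negative than the mean of all samples by about 3 SD, 99.7% confidence; inactive means the rest.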

Chain of Muscarinic acetylcholine receptor M4 (Homo sapiens) (P08173 whole entry, looked up): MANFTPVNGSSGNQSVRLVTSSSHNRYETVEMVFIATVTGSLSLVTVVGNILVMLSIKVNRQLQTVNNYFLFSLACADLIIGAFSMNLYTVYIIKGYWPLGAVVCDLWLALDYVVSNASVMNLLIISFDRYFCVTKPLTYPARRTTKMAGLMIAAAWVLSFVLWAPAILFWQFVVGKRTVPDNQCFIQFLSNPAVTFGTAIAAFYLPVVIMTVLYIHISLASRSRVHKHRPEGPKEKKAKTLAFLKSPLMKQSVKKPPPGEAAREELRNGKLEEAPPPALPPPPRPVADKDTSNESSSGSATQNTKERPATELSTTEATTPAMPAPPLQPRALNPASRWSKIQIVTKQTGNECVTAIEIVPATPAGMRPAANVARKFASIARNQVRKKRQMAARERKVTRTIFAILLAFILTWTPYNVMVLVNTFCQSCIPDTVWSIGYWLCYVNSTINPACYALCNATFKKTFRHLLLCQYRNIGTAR

As usually defined, the inhibition is the change of the read-out against control, counted positive when it falls. As to `COc1ccc(C2C(C(C)=O)=C(C)N=c3s/c(=C\c4ccc5c(c4)OCO5)c(=O)n32)c(OC)c1` (stereo not drawn), the cell count in assay [1] was determined as 340. Moreover, the inhibition in assay [1] was -19.3% (inactive); in assay [3], 3.3% (inactive); in assay [7] it was -6% (inactive); in assay [8], 20.7% (inactive). Also, the inhibition of aggregation in assay [2] is 12.7% (inactive). Further, the values for the nuclei count in assay [2] and in assay [3] were 118% and 115%, respectively. The values for the fluorescence slope in assay [4] and in assay [6] were -0.568 (inactive) and 0.00431 (inactive), respectively. Moreover, the NADPH fluorescence slope in assay [5] was -1.5e-05 (inactive).
With `COC(=O)Cn1c2c(c3cc(C)ccc31)CCCC2`, the cell count in assay [1] is 640. The inhibition in assay [1] is -9.9% (inactive); in assay [3], -28.6% (inactive); in assay [7] it was 18.4% (inactive); in assay [8], 21.6% (inactive). Besides, in assay [2], the inhibition of aggregation was 23.1% (inactive). Also, the nuclei count in assay [2] was 91.1%; in assay [3], 111%. The fluorescence slope in assay [4] is -0.523 (inactive); in assay [6], 0.00431 (inactive). Besides, the NADPH fluorescence slope in assay [5] was -0.000167 (inactive).
Consider `O=C(O)CCCC(=O)Nc1ccc(Br)cc1C(=O)O`, for which the cell count in assay [1] was determined as 398. Further, the inhibition in assay [1] is 3.8% (inactive); in assay [3], 12.5% (inactive); in assay [7], 16.9% (inactive); in assay [8], 20.6% (inactive). Besides, the inhibition of aggregation in assay [2] was -5.6% (inactive). Also, the nuclei count was 108% in assay [2] and 103% in assay [3]. The fluorescence slope in assay [4] is -0.57 (inactive); in assay [6], 0.00576 (inactive). The NADPH fluorescence slope in assay [5] is 2.4e-05 (inactive).
For `O=C(CSc1ncnc2ccccc12)N1CCN(c2ccccc2)CC1`, the cell count in assay [1] was 567. Also, the inhibition is -10.9% (inactive) in assay [1], 9.1% (inactive) in assay [3], 1.94% (inactive) in assay [7] and 15.7% (inactive) in assay [8]. Further, the inhibition of aggregation in assay [2] is 10.5% (inactive). Also, the values for the nuclei count in assay [2] and in assay [3] were 99.4% and 108%, respectively. In addition, the fluorescence slope in assay [4] is -0.47 (inactive); in assay [6], 0.00572 (inactive). Moreover, in assay [5], the NADPH fluorescence slope is 3.6e-05 (inactive).
Take `Cc1cc(C)c2cc(CN(CC3CCCO3)C(=O)NC3CCCCC3)c(=O)[nH]c2c1` (stereo not drawn): the cell count in assay [1] came to 598. Further, the inhibition is -21% (inactive) in assay [1], -28.1% (inactive) in assay [3], 16.7% (inactive) in assay [7] and 17.3% (inactive) in assay [8]. Besides, the inhibition of aggregation in assay [2] was -17.9% (inactive). Moreover, the nuclei count turned out to be 109% in assay [2] and 94% in assay [3]. Further, the fluorescence slope is -0.567 (inactive) in assay [4] and 0.0057 (inactive) in assay [6]. In addition, the NADPH fluorescence slope in assay [5] is -5.6e-05 (inactive).
`N#Cc1cn(CC(=O)N2CCCC2)c2ccccc12`: the cell count in assay [1] came to 391. Besides, the inhibition in assay [1] is 3% (inactive); in assay [3] it was -18.5% (inactive); in assay [7] it was 17.7% (inactive); in assay [8], 22.5% (inactive). Further, the inhibition of aggregation in assay [2] is -10.4% (inactive). In addition, the nuclei count in assay [2] was 108%; in assay [3] it was 95.9%. Also, the figures for the fluorescence slope in assay [4] and in assay [6] were -0.562 (inactive) and 0.00355 (inactive), respectively. Besides, the NADPH fluorescence slope in assay [5] is -6.6e-05 (inactive).
With `CCCC(=O)Nc1ccc(OCC(=O)OC)cc1`, the cell count in assay [1] came out at 402. Further, the inhibition was -15.4% (inactive) in assay [1], 8% (inactive) in assay [3], 11% (inactive) in assay [7] and 21.9% (inactive) in assay [8]. Also, the inhibition of aggregation in assay [2] is 5.1% (inactive). Besides, the nuclei count in assay [2] was found to be 98.2%; in assay [3], 84.9%. In addition, the fluorescence slope in assay [4] was -0.439 (inactive); in assay [6] it was 0.00585 (inactive). The NADPH fluorescence slope in assay [5] is -1.2e-05 (inactive).
With `Cc1sc2ncnc(OCC(=O)N3CCN(S(=O)(=O)c4ccc(Cl)cc4)CC3)c2c1C`, in assay [1], the cell count is 682. For the same compound, the inhibition was -9.4% (inactive) in assay [1], -50.8% (inactive) in assay [3], -76.1% (inactive) in assay [7] and 98.9% (active) in assay [8]. Also, the inhibition of aggregation in assay [2] was -30.8% (inactive). For the same compound, the nuclei count in assay [2] was determined as 122%; in assay [3] it was 124%. The fluorescence slope is -0.612 (inactive) in assay [4] and 0.00511 (inactive) in assay [6]. Further, the NADPH fluorescence slope in assay [5] is -4.9e-06 (inactive).
